MBD2 DNA inh – inhibitors of human MBD2 binding to methylated oligonucleotide. Q9UBB5. TR-FRET. inhibition, % at 4.4 µM. 370,000 compounds, 0.31% hits; in the data active means inhibition above about 13%
TDP2 absorb – TDP2 (human) inhibition, absorbance primary screen; O95551; recombinant TDP2, T5PNP hydrolysis, p-nitrophenol absorbance 415 nm; inhibition, % at 12.8 µM; 370,000 compounds, 0.34% hits;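 active means inhibition above the mean of all tested compounds plus 3 SD, set per campaign, cut at about 25% in these data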;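 further: 0% = DMSO with enzyme and 100% = buffer with substrate but no TDP2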
Target sequence (O95551 whole entry, looked up): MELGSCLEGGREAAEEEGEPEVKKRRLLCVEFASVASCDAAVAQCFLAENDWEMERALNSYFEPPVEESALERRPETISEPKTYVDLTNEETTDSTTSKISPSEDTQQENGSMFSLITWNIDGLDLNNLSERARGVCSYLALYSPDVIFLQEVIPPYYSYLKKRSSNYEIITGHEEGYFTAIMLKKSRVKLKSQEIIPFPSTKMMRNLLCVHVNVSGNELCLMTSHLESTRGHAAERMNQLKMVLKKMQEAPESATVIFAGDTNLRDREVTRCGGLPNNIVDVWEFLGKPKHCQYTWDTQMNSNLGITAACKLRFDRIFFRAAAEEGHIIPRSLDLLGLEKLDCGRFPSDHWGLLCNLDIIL
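test system = human TDP2 enzyme | input = TDP2 enzyme at 120 nM final | medium = 50 mM Tris-HCl pH 7.5 with Mg2+, KCl, DTT, BSA | also added = T5PNP substrate, 5 mM | times = 2 h at 37 °C | technique = epi absorbance | benchmarks = high control without enzyme, low control DMSO plus TDP2 | replication = each compound tested once, singlicate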
LEDGF integ inh – blocks HIV-1 LEDGF/p75-dependent DNA integration | TR-FRET IN-LEDGF/p75 DNA integration, Eu/Cy5 | inhibition, % at 3.7 µM | 370,000 compounds, 0.64% hits | AID 743269;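 active means inhibition above the screen-wide mean plus 3 SD, cut at about 13% in these data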;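 further: signal is the Cy5 over europium emission ratio at 671 and 618 nm; 0% = plate median of compound wells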
UHRF1 binding – blocks human UHRF1 binding to methylated DNA. UHRF1 binding to methylated oligo, TR-FRET. inhibition, % at 4.4 µM. 370,000 compounds, 0.75% hits. AID 687016; in the data active means inhibition above about 21%;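 further: UHRF1 SRA domain binding a hemimethylated CpG hairpin DNA probe; 0% = median of test compound wells and 100% = reference inhibitor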
The depositor's hits bear a star. Most compounds without a hit are left out; they make up all but 1.6% or so of the library.

SMILES | MBD2 DNA inh | TDP2 absorb | LEDGF integ inh | UHRF1 binding
N#Cc1c(SCC(=O)Nc2ccccc2C(F)(F)F)sc2c(O)cc(=O)[nH]c12 | 13 | -6 | 9 | 31*
O=C1N(c2ccccc2)CC2CC(c3ccccc3)N3CCCC123 (stereo not drawn) | -3 | 3 | -3 | 0
COC(=O)c1ccc2nc(C3CCCCC3)c(Cc3ccc(OC)cc3C)n2c1 | 9 | 0 | -1 | 21*
CC1c2cccn2CCN1S(=O)(=O)c1ccc(F)cc1 (stereo not drawn) | 6 | 8 | 2 | 30*
CCCc1nc2c3ccccc3ccn2c1Cc1ccc(C)cc1 | 2 | -1 | -2 | 18
COC1=C[C@H](C(=O)N[C@H]2CCCC[C@@H]2NC(C)=O)[C@@]2(C)Cc3ccccc3[C@H]2CC1=O | 4 | 8 | 3 | 1
O=C(CSc1nc2ccccc2s1)N1CCCCC1 | -5 | 11 | 2 | 42*
Clc1ccc2nc(-c3cccc(Br)c3)c(Cc3ccccc3)n2c1 | 3 | -6 | 0 | 21*
COc1cc(C(=O)OC2CCCCC2=O)cc(OC)c1C (stereo not drawn) | 7 | -7 | -4 | 23*
COC(=O)CSC1=C(C#N)C(c2ccc(Cl)cc2)C(C(=O)OC)C(=O)N1 (stereo not drawn) | 11 | 14 | 1 | 23*
CN(CCC#N)C(=O)COC(=O)c1c2c(nc3ccccc13)/C(=C/c1ccco1)CC2 | 64* | -13 | 79* | 86*
Nc1[nH]c(C(=O)c2ccccc2)c(-c2ccc(Cl)cc2)c1C(=O)NCCC1=CCCCC1 | -6 | 10 | -4 | -1
N#Cc1c(=O)c2nc(NCc3ccccc3)ncc2n2ccccc12 | -4 | 10 | 44* | -12
C[C@H]1[C@@H](NCc2cccs2)CC[C@@]23CCCN2C(=O)CCC[C@@H]13 | 3 | 6 | 8 | -3
CCCOC(=O)c1c(N)sc2c1CCC2 | -5 | -7 | 2 | 0
Cc1nn(-c2ccccc2)c(C)c1/C=N\NC(=O)CSc1nc2ccccc2n1Cc1ccc(Cl)cc1 | 4 | -3 | -1 | -1
Cc1ccc(NC(=O)CN2C(=O)N/C(=C/c3cccn3-c3ccc(C(=O)O)cc3)C2=O)cc1 | 72* | 16 | 57* | 102*
COc1ccc(-c2nnc3c4ccccc4c(C)nn23)cc1S(=O)(=O)N1CCN(CCO)CC1 | 7 | 12 | 0 | 6
CC(C)NC(=O)N[C@H]1C[C@@H]2O[C@H](CO)CC[C@@H]2O[C@@H]1CCc1ccc(-c2ccccc2F)cc1 | -6 | -1 | 0 | 7
Cc1cc2c(c(=O)o1)[C@@]1(C(=O)N(C)c3ccccc31)C1=C(CC(C)(C)OC1=O)O2 | 0 | 0 | -2 | -2
COc1cccc2c(=O)n(CC(=O)N3CCC(C)CC3)ccc12 | -8 | 4 | 6 | 93*
O=C(NCCc1ccccc1)OCc1cn(Cc2ccc(F)cc2)nn1 | 1 | 4 | -4 | 0
C/C(=N\NC(=O)c1nc2ccccn2c1C)c1ccc2c(c1)OCO2 | -1 | 9 | -2 | -2
COc1cc(OC)c(NC(=S)NCc2ccccc2)cc1Cl | 3 | -21 | -3 | 65*
CCn1c(SCC(=O)Nc2ccc(S(=O)(=O)Nc3cc(C)nc(C)n3)cc2)nc2sc(C)c(C)c2c1=O | -13 | 5 | 1 | -2
SMILES | MBD2 DNA inh | TDP2 absorb | LEDGF integ inh | UHRF1 binding
COc1ccc(-n2c(SCC(=O)Nc3ccc(S(=O)(=O)Nc4nccs4)cc3)nnc2-c2cccs2)cc1 | 5 | 1 | 1 | 1
COc1ccc(Cc2c(-c3ccc(OC)c(OC)c3)nc3ccc(C)cn23)c(C)c1 | 7 | -1 | -1 | 24*
COc1ccccc1NC(=O)COC(=O)c1cc([N+](=O)[O-])ccc1N1CCCC1 | -2 | 4 | 0 | 35*
CON1C(=O)C(=O)N(OC)C2CCCCC21 (stereo not drawn) | 7 | -2 | -4 | 0
CCCNC(=O)c1ccc2snnc2c1 | -2 | -9 | -4 | 3
CC(=O)c1cc(-c2ccc([N+](=O)[O-])cc2)c(=O)n2c1CCC2 | 1 | 5 | 1 | 2
O=C(NCc1ccccc1)[C@H]1CCCN1C(=O)[C@H]1CCCN1C(=O)c1cccc(Cl)c1 | 1 | 3 | -1 | -2
Nc1ccccc1Sc1ccc(C(=O)c2ccccc2C(=O)O)cc1[N+](=O)[O-] | -5 | -20 | 5 | 9
CC(=O)N=c1c(C#N)cc2c(=O)n3cccc(C)c3nc2n1Cc1ccco1 | -4 | 2 | -1 | 3
C/C(=N\NC(=O)c1ccccc1C)c1ccc(NC(=O)c2cccs2)cc1 | -1 | -1 | -1 | 39*
C[C@@H]1ON(C)[C@H]2C[C@H]3c4[nH]c5cccc(Br)c5c4CCN3C(=O)[C@@H]12 | -6 | -14 | -2 | -1
C#CCNC(=O)C[C@H]1C[C@@]2(C(=O)OC)C(=C[C@H](C(C)C)O[C@@H]2C2CC2)N(Cc2cccc3ccccc23)C1=O | 1 | -11 | 7 | 0
CCOc1ccc(N(C)Cc2cc(=O)oc3ccc(OCC)cc23)cc1 | 3 | -9 | -2 | 22*
Cc1ccc(NC(=O)CSc2nnc(Cn3cnc4ccccc43)o2)cc1 | 0 | 13 | -2 | 21*
CC(C)C[C@H]1COc2cc(F)ccc2S(=O)(=O)N1C | 0 | 7 | -3 | 0
O=C(NCCc1cccc(F)c1)c1cc2ccccn2n1 | -6 | 6 | 0 | 0
CC(=O)c1c(C(C)=O)c(C)n(Cc2ccccc2)c1C | 2 | 0 | 2 | -2
COc1ccc(/C=C/C(=O)NCCNC(=O)c2ccccc2)cc1OC | 4 | 13 | 2 | 25*
COc1cc(/C=N/N=C2/C(=O)Nc3ccccc32)ccc1O | -3 | 1 | -6 | -13
CCCc1nc2c(C)cc(Br)cn2c1Cc1ccccc1C(F)(F)F | 9 | -1 | 1 | 22*
CCc1ccccc1NC(=O)CC1CS(=O)(=O)CC1CC(=O)Nc1ccccc1CC (stereo not drawn) | 9 | 1 | 1 | 1
CCN(CC)c1ccc(NS(=O)(=O)c2ccc(-c3ccc(=O)[nH]n3)o2)c(C)c1 | -1 | 4 | 15* | -6
COc1ccc(CNC(=O)CSc2nc3ccccc3n2C(C)=O)cc1 | 7 | -13 | 5 | 24*
Cc1cc(C)n(-c2ccc3nnc(C)n3n2)n1 | 7 | 5 | -3 | 24*
CCOC(=O)[C@@]12CN(C(=O)OC(C)(C)C)CC=C1N(Cc1ccc(OC)cc1)C(=O)[C@H]2CC(=O)NCCC(C)C | -3 | -1 | 1 | 0
CCOc1ccccc1CNc1ccc(O)cc1 | 7 | 26* | 25* | 17
NS(=O)(=O)c1ccc(O)c(NC(=O)c2ccc([N+](=O)[O-])o2)c1 | -6 | -12 | -3 | 42*

From PubChem BioAssay
